The source made the active and inactive calls.
Assays:
T47D [1] = assay: Effect of DNA methylation at (+19) CpG site near androgen receptor transcription start site (-9) in human T47D cells by sodium bisulfite sequencing analysis; type: functional, cell-based
Method in brief: (§1)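 T47D cells grown in RPMI-1640 with 10% FBS, 0.5% NEAA, insulin and P/S at 37 °C, 5% CO2. They were plated at 80,000 cells/well 2 days before lipid transfection with 25 nM or 100 nM duplex, with medium changed at 24 h. Cells were harvested 5 days post-transfection. 100 ng bisulfite-treated DNA was PCR-amplified, and products were TA-cloned. 5–15 colonies per plate were sequenced.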

T47D [2] = assay: Effect of DNA methylation at (+43) CpG site near androgen receptor transcription start site (-9) in human T47D cells by sodium bisulfite sequencing analysis; type: functional, cell-based
Method in brief: (§2)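 T47D cells (RPMI-1640, 10% FBS, NEAA, insulin; 37 °C, 5% CO2) transfected with agRNA duplexes via Oligofectamine, medium changed at 24 h. Genomic DNA bisulphite-treated, regions around AR and hPR-B start sites PCR-amplified (HotStarTaq, 100 ng treated DNA), gel-purified, TOPO TA cloned; 5–15 colonies per plate miniprepped and sequenced.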

T47D [3] = assay: Inhibition of PR-B gene expression in human T47D cells at 25 nM by syber green assay in presence of 10 nM estradiol; type: functional, cell-based
T47D [4] = assay: Effect of DNA methylation at (-172) CpG site near androgen receptor transcription start site (-9) in human T47D cells by sodium bisulfite sequencing analysis; type: functional, cell-based; method in brief: as §2
T47D [5] = assay: Effect of DNA methylation at (-167) CpG site near androgen receptor transcription start site (-9) in human T47D cells by sodium bisulfite sequencing analysis; type: functional, cell-based; method in brief: as §2
T47D [6] = assay: Effect of DNA methylation at (-36) CpG site near androgen receptor transcription start site (-9) in human T47D cells by sodium bisulfite sequencing analysis; type: functional, cell-based; method in brief: as §2
T47D [7] = assay: Inhibition of PR-B mRNA gene expression in human T47D cells at 100 nM by syber green assay; type: functional
Method in brief: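 T47D cells in RPMI-1640 with 10% FBS, NEAA, insulin, 37 °C, 5% CO2. Plated two days before transfection without antibiotics. Oligofectamine-mediated duplex RNA transfection at 100 nM final, medium changed at 24 h, harvest five days post-transfection. Total RNA extracted with TRIzol. hPR mRNA quantified by SYBR Green qPCR: 50 °C 2 min, 95 °C 10 min, then 40 cycles of 95 °C 15 s / 60 °C 1 min.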

T47D [8] = assay: Inhibition of PR-A mRNA gene expression in human T47D cells at 100 nM by syber green assay; type: functional
Method in brief: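 T47D cells plated at 80,000/well without antibiotics two days before Oligofectamine transfection with agRNA duplex (25 or 100 nM final); medium changed at 24 h, harvest day 5 unless stated otherwise. TRIzol total RNA; PR mRNA by real-time PCR with SYBR Green: 50 °C 2 min, 95 °C 10 min, 40 cycles 95 °C 15 s/60 °C 1 min.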

T47D [9] = assay: Effect of DNA methylation at (-52) CpG site near androgen receptor transcription start site (-9) in human T47D cells by sodium bisulfite sequencing analysis; type: functional, cell-based; method in brief: as §2
T47D [10] = assay: Inhibition of androgen receptor expression in human T47D cells after 12 days at 100 nM by syber green assay; type: functional, cell-based
Method in brief: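 AR expression in T47D cells, grown in RPMI-1640 with 10% FBS, NEAA and insulin. Plated antibiotic-free two days before Oligofectamine transfection with 100 nM duplex RNA; medium replaced after 24 h. TRIzol total RNA. SYBR Green real-time PCR: 50 °C 2 min, 95 °C 10 min, 40 cycles of 95 °C 15 s and 60 °C 1 min.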

T47D [11] = assay: Effect of DNA methylation at (+11) CpG site near androgen receptor transcription start site (-9) in human T47D cells by sodium bisulfite sequencing analysis; type: functional, cell-based; method in brief: as §1
T47D [12] = assay: Effect of DNA methylation at (-132) CpG site near androgen receptor transcription start site (-9) in human T47D cells by sodium bisulfite sequencing analysis; type: functional, cell-based; method in brief: as §2
T47D [13] = assay: Effect of DNA methylation at (-178) CpG site near androgen receptor transcription start site (-9) in human T47D cells by sodium bisulfite sequencing analysis; type: functional, cell-based; method in brief: as §2
T47D [14] = assay: Effect of DNA methylation at (+1) CpG site near androgen receptor transcription start site (-9) in human T47D cells by sodium bisulfite sequencing analysis; type: functional, cell-based; method in brief: as §1
T47D [15] = assay: Effect of DNA methylation at (-31) CpG site near androgen receptor transcription start site (-9) in human T47D cells by sodium bisulfite sequencing analysis; type: functional, cell-based; method in brief: as §2
T47D [16] = assay: Effect of DNA methylation at (-126) CpG site near androgen receptor transcription start site (-9) in human T47D cells by sodium bisulfite sequencing analysis; type: functional, cell-based; method in brief: as §2
T47D [17] = assay: Effect of DNA methylation at (-57) CpG site near androgen receptor transcription start site (-9) in human T47D cells by sodium bisulfite sequencing analysis; type: functional, cell-based; method in brief: as §2
T47D [18] = assay: Effect of DNA methylation at (-124) CpG site near androgen receptor transcription start site (-9) in human T47D cells by sodium bisulfite sequencing analysis; type: functional, cell-based; method in brief: as §2
T47D [19] = assay: Effect of DNA methylation at (-122) CpG site near androgen receptor transcription start site (-9) in human T47D cells by sodium bisulfite sequencing analysis; type: functional, cell-based; method in brief: as §2
T47D [20] = assay: Effect of DNA methylation at (-43) CpG site near androgen receptor transcription start site (-9) in human T47D cells by sodium bisulfite sequencing analysis; type: functional, cell-based; method in brief: as §2
T47D [21] = assay: Inhibition of PR-A gene expression in human T47D cells at 25 nM by syber green assay in presence of 10 nM estradiol; type: functional, cell-based
T47D [22] = assay: Effect of DNA methylation at (+19) CpG site near androgen receptor transcription start site (-13) in human T47D cells by sodium bisulfite sequencing analysis; type: functional, cell-based; method in brief: as §1
T47D [23] = assay: Effect of DNA methylation at (-122) CpG site near androgen receptor transcription start site (-13) in human T47D cells by sodium bisulfite sequencing analysis; type: functional, cell-based; method in brief: as §2
T47D [24] = assay: Effect of DNA methylation at (-126) CpG site near androgen receptor transcription start site (-13) in human T47D cells by sodium bisulfite sequencing analysis; type: functional, cell-based; method in brief: as §2
T47D [25] = assay: Effect of DNA methylation at (+1) CpG site near androgen receptor transcription start site (-13) in human T47D cells by sodium bisulfite sequencing analysis; type: functional, cell-based; method in brief: as §1
T47D [26] = assay: Effect of DNA methylation at (-52) CpG site near androgen receptor transcription start site (-13) in human T47D cells by sodium bisulfite sequencing analysis; type: functional, cell-based; method in brief: as §2
T47D [27] = assay: Effect of DNA methylation at (-172) CpG site near androgen receptor transcription start site (-13) in human T47D cells by sodium bisulfite sequencing analysis; type: functional, cell-based; method in brief: as §2
T47D [28] = assay: Effect of DNA methylation at (-167) CpG site near androgen receptor transcription start site (-13) in human T47D cells by sodium bisulfite sequencing analysis; type: functional, cell-based; method in brief: as §2
T47D [29] = assay: Effect of DNA methylation at (-124) CpG site near androgen receptor transcription start site (-13) in human T47D cells by sodium bisulfite sequencing analysis; type: functional, cell-based; method in brief: as §2
T47D [30] = assay: Effect of DNA methylation at (-178) CpG site near androgen receptor transcription start site (-13) in human T47D cells by sodium bisulfite sequencing analysis; type: functional, cell-based; method in brief: as §2
T47D [31] = assay: Effect of DNA methylation at (+43) CpG site near androgen receptor transcription start site (-13) in human T47D cells by sodium bisulfite sequencing analysis; type: functional, cell-based; method in brief: as §2
T47D [32] = assay: Effect of DNA methylation at (-36) CpG site near androgen receptor transcription start site (-13) in human T47D cells by sodium bisulfite sequencing analysis; type: functional, cell-based; method in brief: as §2
T47D [33] = assay: Effect of DNA methylation at (-43) CpG site near androgen receptor transcription start site (-13) in human T47D cells by sodium bisulfite sequencing analysis; type: functional, cell-based; method in brief: as §2
T47D [34] = assay: Effect of DNA methylation at (-31) CpG site near androgen receptor transcription start site (-13) in human T47D cells by sodium bisulfite sequencing analysis; type: functional, cell-based; method in brief: as §2
T47D [35] = assay: Effect of DNA methylation at (-132) CpG site near androgen receptor transcription start site (-13) in human T47D cells by sodium bisulfite sequencing analysis; type: functional, cell-based; method in brief: as §2
T47D [36] = assay: Effect of DNA methylation at (-57) CpG site near androgen receptor transcription start site (-13) in human T47D cells by sodium bisulfite sequencing analysis; type: functional, cell-based; method in brief: as §2
T47D [37] = assay: Effect of DNA methylation at (+11) CpG site near androgen receptor transcription start site (-13) in human T47D cells by sodium bisulfite sequencing analysis; type: functional, cell-based; method in brief: as §1

Cc1cn(CC(=O)N(CCNC(=O)CN(CCNC(=O)CN(CCNC(=O)CN(CCNC(=O)CN(CCNC(=O)CN(CCNC(=O)CN(CCNC(=O)CN(CCNC(=O)CN(CCNC(=O)CN(CCNC(=O)CN(CCNC(=O)CN(CCNC(=O)CN(CCNC(=O)CN(CCNC(=O)CN(CCNC(=O)CN(CCNC(=O)CN(CCNC(=O)CN(CCNC(=O)CN(CCNC(=O)CN(CCNC(=O)CN)C(=O)Cn2ccc(N)nc2=O)C(=O)Cn2ccc(N)nc2=O)C(=O)Cn2cnc3c(N)ncnc32)C(=O)Cn2ccc(N)nc2=O)C(=O)Cn2ccc(N)nc2=O)C(=O)Cn2ccc(=O)[nH]c2=O)C(=O)Cn2ccc(N)nc2=O)C(=O)Cn2ccc(N)nc2=O)C(=O)Cn2ccc(N)nc2=O)C(=O)Cn2cnc3c(N)ncnc32)C(=O)Cn2cnc3c(=O)[nH]c(N)nc32)C(=O)Cn2ccc(N)nc2=O)C(=O)Cn2cnc3c(=O)[nH]c(N)nc32)C(=O)Cn2ccc(N)nc2=O)C(=O)Cn2ccc(N)nc2=O)C(=O)Cn2ccc(N)nc2=O)C(=O)Cn2ccc(N)nc2=O)C(=O)Cn2ccc(N)nc2=O)C(=O)Cn2ccc(=O)[nH]c2=O)CC(=O)NCCN(CC(=O)NCC(=O)O)C(=O)Cn2cc(C)c(=O)[nH]c2=O)c(=O)[nH]c1=O
inactive: Activity (T47D [1]) | Activity (T47D [2]) | Activity (T47D [4]) | Activity (T47D [5]) | Activity (T47D [6]) | Activity (T47D [9]) | Activity (T47D [11]) | Activity (T47D [12]) | Activity (T47D [13]) | Activity (T47D [14]) | Activity (T47D [15]) | Activity (T47D [16]) | Activity (T47D [17]) | Activity (T47D [18]) | Activity (T47D [19]) | Activity (T47D [20])
82%: inhibition at 0.1 µM (T47D [7]) | inhibition at 0.1 µM (T47D [8])
active: inhibition (T47D [3]) | inhibition (T47D [10]) | inhibition (T47D [21])

Cc1cn(CC(=O)N(CCNC(=O)CN(CCNC(=O)CN(CCNC(=O)CN(CCNC(=O)CN(CCNC(=O)CN(CCNC(=O)CN(CCNC(=O)CN(CCNC(=O)CN(CCNC(=O)CN(CCNC(=O)CN(CCNC(=O)CN(CCNC(=O)CN(CCNC(=O)CN(CCNC(=O)CN(CCNC(=O)CN(CCNC(=O)CN(CCNC(=O)CN(CCNC(=O)CN(CCNC(=O)CN(CCNC(=O)CN)C(=O)Cn2ccc(N)nc2=O)C(=O)Cn2ccc(=O)[nH]c2=O)C(=O)Cn2ccc(N)nc2=O)C(=O)Cn2ccc(=O)[nH]c2=O)C(=O)Cn2ccc(N)nc2=O)C(=O)Cn2ccc(N)nc2=O)C(=O)Cn2cnc3c(N)ncnc32)C(=O)Cn2ccc(N)nc2=O)C(=O)Cn2ccc(N)nc2=O)C(=O)Cn2ccc(=O)[nH]c2=O)C(=O)Cn2ccc(N)nc2=O)C(=O)Cn2ccc(N)nc2=O)C(=O)Cn2ccc(N)nc2=O)C(=O)Cn2cnc3c(N)ncnc32)C(=O)Cn2cnc3c(=O)[nH]c(N)nc32)C(=O)Cn2ccc(N)nc2=O)C(=O)Cn2cnc3c(=O)[nH]c(N)nc32)C(=O)Cn2ccc(N)nc2=O)C(=O)Cn2ccc(N)nc2=O)CC(=O)NCCN(CC(=O)NCC(=O)O)C(=O)Cn2cc(C)c(=O)[nH]c2=O)c(=O)[nH]c1=O
100%: inhibition at 0.1 µM (T47D [7]) | inhibition at 0.1 µM (T47D [8])
active: inhibition (T47D [3]) | inhibition (T47D [10]) | inhibition (T47D [21])
inactive: Activity (T47D [22]) | Activity (T47D [23]) | Activity (T47D [24]) | Activity (T47D [25]) | Activity (T47D [26]) | Activity (T47D [27]) | Activity (T47D [28]) | Activity (T47D [29]) | Activity (T47D [30]) | Activity (T47D [31]) | Activity (T47D [32]) | Activity (T47D [33]) | Activity (T47D [34]) | Activity (T47D [35]) | Activity (T47D [36]) | Activity (T47D [37])
